Source: ChEMBL document CHEMBL4177543, “Biseokeaniamides A, B, and C, Sterol O-Acyltransferase Inhibitors from an Okeania sp. Marine Cyanobacterium” (J Nat Prod, 2017)
Calls of active or inactive are those of the source. The calls are words filed in the database; no cut-off is given here. Non-standard residues stand in square brackets, D forms with d. Residues, ends and D or L forms follow the SMILES beside them. *: point of attachment. NMeF = CN[C@@H](Cc1ccccc1)C(=O)O; NMeV = CN[C@H](C(=O)O)C(C)C; Butyryl = CCCC(=O)*; X1 = CN(Cc1nccs1)*

Experiments:
[1] = target: T1, Sterol O-acyltransferase 2 (Chlorocebus aethiops, UniProt O77759); assay: Inhibition of African green monkey SOAT2 expressed in CHO cells assessed as reduction in neutral lipid synthesis incubated for 6 hrs using [1-14C]oleic acid by thin-layer chromatography; assay type: cell-based
T1 sequence (O77759 whole entry): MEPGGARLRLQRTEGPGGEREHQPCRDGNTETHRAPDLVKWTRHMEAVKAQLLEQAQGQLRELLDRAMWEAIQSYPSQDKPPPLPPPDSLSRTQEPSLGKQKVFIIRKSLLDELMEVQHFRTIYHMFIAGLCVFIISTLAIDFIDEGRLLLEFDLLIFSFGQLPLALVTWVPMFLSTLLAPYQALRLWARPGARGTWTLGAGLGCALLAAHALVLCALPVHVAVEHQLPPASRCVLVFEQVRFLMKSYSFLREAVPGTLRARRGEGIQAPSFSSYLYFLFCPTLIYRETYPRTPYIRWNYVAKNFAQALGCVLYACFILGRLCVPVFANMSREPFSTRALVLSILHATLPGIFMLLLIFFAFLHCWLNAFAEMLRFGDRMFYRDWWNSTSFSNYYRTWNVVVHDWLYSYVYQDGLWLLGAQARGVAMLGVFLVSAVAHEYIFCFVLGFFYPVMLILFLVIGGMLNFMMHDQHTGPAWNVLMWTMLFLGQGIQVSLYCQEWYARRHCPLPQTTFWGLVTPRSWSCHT
Summary of the method: (§1)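 CHO cells stably expressing monkey SOAT1 or SOAT2 in Ham's F-12 with 10% FBS, plated 1.25 × 10^5 cells/well, recovered overnight, ≥80% confluent. Sample added from 0–1 mg/mL MeOH stocks together with [1-14C]oleic acid (1 nmol) for 6 h at 37 °C. Lipids Bligh–Dyer extracted and separated by TLC; [14C]cholesteryl ester quantified vs control. IC50 from duplicated experiments.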

[2] = target: T1, Sterol O-acyltransferase 2; assay: Inhibition of African green monkey SOAT2 expressed in CHO cell microsomal fractions assessed as reduction in neutral lipid synthesis incubated for 5 mins using [1-14C]oleoyl-CoA by thin-layer chromatography
[3] = target: T2, Sterol O-acyltransferase 1 (Chlorocebus aethiops, UniProt O77760); assay: Inhibition of African green monkey SOAT1 expressed in CHO cell microsomal fractions assessed as reduction in neutral lipid synthesis incubated for 5 mins using [1-14C]oleoyl-CoA by thin-layer chromatography
T2 sequence (O77760 whole entry): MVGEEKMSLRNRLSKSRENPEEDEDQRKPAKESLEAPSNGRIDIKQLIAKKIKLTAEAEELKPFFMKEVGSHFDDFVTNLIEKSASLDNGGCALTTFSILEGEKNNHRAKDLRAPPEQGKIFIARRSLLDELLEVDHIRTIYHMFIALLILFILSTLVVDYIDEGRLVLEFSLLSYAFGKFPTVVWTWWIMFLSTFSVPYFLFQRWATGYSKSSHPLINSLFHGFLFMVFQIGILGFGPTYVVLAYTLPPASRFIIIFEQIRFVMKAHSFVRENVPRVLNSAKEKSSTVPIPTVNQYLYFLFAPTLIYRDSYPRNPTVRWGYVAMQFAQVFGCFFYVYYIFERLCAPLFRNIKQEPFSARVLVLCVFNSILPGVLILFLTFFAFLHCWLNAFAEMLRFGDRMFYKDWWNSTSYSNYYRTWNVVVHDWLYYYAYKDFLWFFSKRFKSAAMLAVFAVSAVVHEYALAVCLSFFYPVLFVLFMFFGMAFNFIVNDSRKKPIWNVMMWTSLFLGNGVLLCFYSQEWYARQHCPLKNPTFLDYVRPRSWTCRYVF

[4] = target: T2, Sterol O-acyltransferase 1; assay: Inhibition of African green monkey SOAT1 expressed in CHO cells assessed as reduction in neutral lipid synthesis incubated for 6 hrs using [1-14C]oleic acid by thin-layer chromatography; assay type: cell-based; summary of the method: as §1
HeLa [5] = assay: Growth inhibition of human HeLa cells incubated for 72 hrs by MTT assay; assay type: functional, cell-based
Summary of the method: (§2)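 HeLa (DMEM) or HL60 (RPMI) cells, 10% heat-inactivated FBS, 37 °C, 5% CO2. HeLa seeded 2 × 10^4 cells/well and cultured overnight; HL60 seeded 1 × 10^5 cells/well. Exposed to a range of concentrations for 72 h; proliferation read by MTT; IC50 reported.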

HL-60 = assay: Growth inhibition of human HL60 cells incubated for 72 hrs by MTT assay; assay type: functional, cell-based; conditions: HL-60, 72 h; summary of the method: as §2
HeLa [6] = assay: Induction of cell killing in human HeLa cells assessed as reduction in cell viability at 1 to 30 uM incubated for 48 hrs in presence of 50 uM Z-VAD-FMK by trypan blue dye exclusion method; assay type: functional, cell-based
Summary of the method: (§3)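 HeLa seeded 4 × 10^4 cells/well, cultured overnight, then preincubated 30 min with or without 50 μM Z-VAD-FMK. Compound added at various concentrations for 48 h. Cells stained with 0.8 mg/mL trypan blue; viability from counts of stained (dead) cells. Mean ± SD of quadruplicates.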

HeLa [7] = assay: Induction of cell killing in human HeLa cells assessed as reduction in cell viability at 1 to 30 uM incubated for 48 hrs by trypan blue dye exclusion method; assay type: functional, cell-based; summary of the method: as §3
HeLa [8] = assay: Induction of apoptosis in human HeLa cells assessed as induction of caspase-3 activation incubated for 24 hrs using Ac-DEVD-pNA as substrate by spectrophotometry; assay type: functional, cell-based
Summary of the method: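 Exponentially growing HeLa, 2 × 10^6 cells per 60 mm dish, incubated 12 h at 37 °C, then treated 24 h. Cells washed in cold PBS, lysed by three freeze–thaw cycles plus 15 min on ice, and clarified at 15000g. Lysate incubated with Ac-DEVD-pNA, 37 °C, 4 h; p-nitroaniline read at 405 nm. Activity relative to 1% MeOH control; triplicates; tunicamycin positive control.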

SMILES | IC50 [1] | IC50 [2] | IC50 [3] | IC50 [4] | IC50 (HeLa [5]) | IC50 (HL-60) | Activity (HeLa [6]) | Activity (HeLa [7]) | Activity (HeLa [8])
COc1c([C@H](CC(C)C)OC(C)=O)ccc2c1C(=O)OCc1cc(C)cc(O)c1O2 | 1.5 µM | 1.8 µM | 0.9 µM | 2.5 µM | – | – | – | – | –
CCCC(=O)N[C@H](C(=O)N1CCC[C@H]1C(=O)N(C)[C@@H](Cc1ccccc1)C(=O)N[C@@H](CC(C)C)C(=O)N(C)[C@H](C(=O)N(C)Cc1nccs1)C(C)C)C(C)C (Butyryl-VP[NMeF]L[NMeV]-X1) | 9.6 µM | > 32 µM | 11 µM | > 12 µM | 43 µM | > 100 µM | – | – | –
CCCC(=O)N(C)[C@H](C(=O)N1CCC[C@H]1C(=O)N(C)[C@@H](Cc1ccccc1)C(=O)N[C@@H](CC(C)C)C(=O)N[C@H](C(=O)N(C)Cc1nccs1)C(C)C)C(C)C (Butyryl-[NMeV]P[NMeF]LV-X1) | 2.5 µM | 9.9 µM | 6.8 µM | 6.9 µM | 4.5 µM | 19 µM | inactive | Active | Dose-dependent effect
CCCC(=O)N(C)[C@H](C(=O)N1CCC[C@H]1C(=O)N(C)[C@@H](Cc1ccccc1)C(=O)N[C@@H](CC(C)C)C(=O)N(C)[C@H](C(=O)N(C)Cc1nccs1)C(C)C)C(C)C (Butyryl-[NMeV]P[NMeF]L[NMeV]-X1) | 1.3 µM | 9.6 µM | 1.8 µM | 1.8 µM | 29 µM | 30 µM | – | – | –
